These results are taken from article PMC5953009 (Chemical Science, 2015).

Assay [1] concerns Pseudomonas aeruginosa strain PAO1. Briefly: Bacterial cell viability in the supernatant of the biofilm inhibition assay. In kind it is cell-based. As to conditions: CFU counts in the biofilm supernatant and growth test in full medium.
The subject of assay [2] is Pseudomonas aeruginosa strain PAO1 biofilms. Briefly: Dispersal of already established biofilms. It counts as cell-based. The following applies: 24 h. The method, boiled down: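 PAO1 inoculum (LB overnight, washed, OD600 1) grown as biofilm 24 h at 37 °C, static, without compound, in 0.25% nutrient broth. Wells washed twice, then 0.25% broth with sterile-filtered test compound added (50 μM or stated concentration). After a further 24 h at 37 °C static, wells washed twice and stained 2.5–3 h with 0.5 mM WST-8/20 μM phenazine ethosulfate. A450 read; value is concentration giving complete dispersal.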

Assay [3] relates to Pseudomonas aeruginosa PAO1. As to conditions: cited from earlier work.
The subject of assay [4] is Pseudomonas aeruginosa strain PAO1 biofilms. Kind of assay: Biofilm inhibition. In kind it is cell-based. The following applies: 24 h growth, WST-8; compound alone. In a few lines: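 PAO1 grown overnight in LB at 37 °C with 180 rpm shaking, washed in 0.25% (w/v) nutrient broth and normalised to OD600 1. Inoculated into 0.25% nutrient broth no. 2 containing sterile-filtered test compound at varied concentrations. Incubated 24–25 h at 37 °C, static, humid. Wells washed twice with water, stained 2.5–3 h at 37 °C with 0.5 mM WST-8 plus 20 μM phenazine ethosulfate in 0.25% broth. Supernatant A450 read.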

The subject of assay [5] is Pseudomonas aeruginosa PAO1. Briefly: Broth microdilution method. The following applies: standard 2-fold dilution assay, full LB medium. It counts as cell-based. The method, boiled down:
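Broth microdilution: 64 μM compound stocks in LB, sterile-filtered, diluted serially 1/2 in LB. PAO1 grown overnight in LB (37 °C, 180 rpm), diluted to OD600 0.022; 4 μL added to 150 μL sample (~5 × 10^5 CFU). Sterility, growth and polymyxin B (from 64 μg mL−1) controls. Incubated ~18 h at 37 °C, static. MTT (1 mg mL−1) added, 10 min RT. MIC = lowest concentration without visible growth by eye.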

The target of a further assay is LecB (Pseudomonas aeruginosa, UniProt Q9HYN5). Briefly: Isothermal titration calorimetry. In kind it is binding.
Sequence of LecB (Q9HYN5 2-115 limits assumed): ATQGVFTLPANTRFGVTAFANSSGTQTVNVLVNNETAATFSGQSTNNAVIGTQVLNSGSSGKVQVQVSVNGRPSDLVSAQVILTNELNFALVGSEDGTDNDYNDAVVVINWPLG
The next assay deals with T1, LecA (Pseudomonas aeruginosa, UniProt Q05097).
T1 sequence (Q05097 1-122): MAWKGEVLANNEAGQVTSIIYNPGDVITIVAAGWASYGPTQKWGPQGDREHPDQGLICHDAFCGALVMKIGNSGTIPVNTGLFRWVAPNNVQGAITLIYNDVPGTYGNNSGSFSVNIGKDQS
Kind of assay: Isothermal titration calorimetry. In kind it is binding.

Setting [6] is: ITC, 20 mM Tris, 100 mM NaCl, 100 μM CaCl2, pH 7.5, 25 °C.
The mark [7] stands for this setting: ITC, 20 mM Tris, 100 mM NaCl, 100 μM CaCl2, pH 7.5, 25 °C, average of two runs.

Values after ≈ are worked out from the molar mass of the structure shown. Where two headings read alike, the source gives them in different places. Marks after values point to notes of the source that are not given here. Bounds are passed on as bounds.

In the case of `NC[C@H]1O[C@H](O[C@H]2[C@H](O)[C@@H](O[C@H]3O[C@H](CO)[C@@H](O)[C@H](N)[C@H]3O)[C@H](N)C[C@@H]2N)[C@H](N)C[C@@H]1O` [Tobramycin], the “MBC (minimal bactericidal concentration under biofilm forming conditions)” value in assay [1] was 0.5 µM (≈ 0.234 µg/mL); in assay [1] (listed as tobramycin), “bactericidal antibiofilm effect”. Besides, the “Dispersal of already established biofilms” value (shortened to “Dispersal”) in assay [2] (compound at 4 μM) worked out at 100% dispersal @ 4 μM. In assay [3], the “MIC (minimal inhibitory concentration)” value was 1 μg mL^–1 ^g. In addition, in assay [4], the “MBIC (minimal biofilm inhibitory concentration)” value amounted to 0.5 µM.
Consider (Ac-KKL)4(KFCxKI)2KHI [AcG2xK], for which the “MIC (minimal inhibitory concentration)” value in assay [5] is greater than 64 µM. Moreover, in assay [2] (compound at 50 μM), the “Dispersal” value amounted to 100% dispersal.
For `CC(=O)N[C@H]1C(O)O[C@H](CO)[C@@H](O[C@@H]2O[C@@H](C)[C@@H](O)[C@@H](O)[C@@H]2O)[C@@H]1O[C@@H]1O[C@H](CO)[C@H](O)[C@H](O)[C@H]1O` (stereo partly shown) [Le^a, Lewis^a trisaccharide], at LecB (setting [6]), the Kd came out at 213 ± 2 nM, the ΔG entry is given as “–9.10 ± 0.02 kcal mol^–1”, the ΔH entry is reported as “–8.35 ± 0.02 kcal mol^–1” and the “–TΔS” value is reported as “–0.74 ± 0.002 kcal mol^–1”. The “n (stoichiometry of the binding)” value at LecB (setting [7]) worked out at 1.08 ± 0.01. The “r.p./nsugar (relative potency per fucoside)” value on LecB (KD(FucOCH3)/KD(ligand)/nFuc) is 2.
Take `O=[N+]([O-])c1ccc(O[C@@H]2O[C@H](CO)[C@H](O)[C@H](O)[C@H]2O)cc1` [NPG, 4-nitrophenyl-β-D-galactopyranoside]: at LecA (setting [6]), the ΔH entry is “–10.6 ± 0.45 kcal mol^–1” and the “–TΔS” value is given as 4.0 kcal mol^–1. The “n (stoichiometry of the binding)” value on LecA (setting [7]) was 0.91 ± 0.03. Further, the “r.p./nGal (relative potency per galactoside)” value at LecA (KD(GalAG0 or GalBG0)/KD(ligand)/nGal) is 0.2.
As to Polymyxin B, the “Dispersal” value in assay [2] (compound at 10 μM) is on record as “∼70% dispersal @ 10 μM”. The “MIC (minimal inhibitory concentration)” value in assay [3] (full medium) is 2 μg mL^–1 ^f.
